According to paper PMC2199177 (The Journal of Experimental Medicine, 1997):

Key:
T1 CTL = assay: 51Cr-release assay; assay type: cell-based; details: without Fab'
How it was run: (§1)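 51Cr-labeled P815 targets (2 × 10^3/well) in DMEM with FCS (5%) and Hepes (10 mM) plus 10-fold peptide dilutions, 10−6–10−13 M. Cloned CTL (6 × 10^3/well) added, 4 h at 37°C, then supernatant 51Cr counted. Specific lysis was derived from spontaneous and total release. Relative activity is the wt half-maximal-lysis concentration divided by the variant's, normalized by relative Kd competitor activity. Triplicates, at least two experiments.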

S14 CTL [1] = details: ref [4]; cited from earlier work
S17 CTL [2] = assay: 51Cr-release assay; assay type: cell-based; details: without Fab'
How it was run: as §1

S14 CTL [3] = assay: 51Cr-release assay; assay type: cell-based; details: without Fab'
How it was run: as §1

S17 CTL [4] = assay: Interferon γ assay; assay type: cell-based
How it was run: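 CTL were incubated with peptide-sensitized P815 targets as in the cytotoxicity assay, with peptide derivatives at 10−6–10−11 M, some runs with SF1-1.1.1 Fab′ (anti-Kd α3) to block CD8 participation. After 24 h, supernatant IFN-γ was measured by ELISA and values were normalized to the wt ligand. Triplicates, at least two experiments.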

Substance	functional phenotype (antigen recognition versus TCR-ligand binding) (S17 CTL [2])	effect of blocking of CD8 (SF1-1.1.1 Fab') on IFN-γ production (S17 CTL [4])	further results
IASA-YIASAEK(ABA)I [P255A]	–	–	functional phenotype (antigen recognition versus TCR-ligand binding) (T1 CTL): strong agonists
IASA-YILSAEK(ABA)I [P255L]	–	–	functional phenotype (S14 CTL [1]): antagonist
IASA-YIPAAEK(ABA)I [S256A]	strong agonists	–	–
IASA-YIPSAAK(ABA)I [E258A]	–	–	functional phenotype (antigen recognition versus TCR-ligand binding) (S14 CTL [3]): weak agonists
IASA-YIPSAEK(ABA)I [WT]	–	substantially increased	–
IASA-YISSAEK(ABA)I [P255S]	weak agonists	substantially increased	–
